This sample holds only a part of the variants without activity.
B1: tRNA (parent)
chain: GUUCCGUUGGCGUAAUGGUAACGCGUCUCCCUCCUAAGGAGAAGACUGCGGGUUCGAGUCCCGUACGGAACG

Variants of: B1
Assay: yeast fitness relative to wild type (ratio to wild type); higher = fitter; tRNA-Arg(CCU), competitive growth, 37 C, YPD
Summary of the method: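 Amplicons of the tRNA-Arg(CCU) gene were sequenced, 100-nucleotide paired-end, from the start population and from each end population of a pooled yeast competition. The competition, in six parallel replicates, lasted 24 hours in YPD at 37°C. Fitness relative to wild type was calculated from changes in genotype frequencies. Genotypes had to have ≥ 100 starting reads, and estimates < 0.5 were set to 0.5.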

| Variant | yeast fitness |
| --- | --- |
| GUUCCGUUGGCGUAAUGGUAACGCGUCUCCGUCCUCAGGAGAAGACUGUGGGUGCGAGUCCCGUUCGGAACG [C31G A36C C49U U54G A65U] | ≤ 0.5 |
| GUUCCGUUGGCGUAAUGGUAACGCGUCUCCGUCCUAUGGAGAAGACUCCGGGUUCGAGUCCCGUACGGAACG [C31G A37U G48C] | 0.528 |
| GUUCCGUUGGCGUAAUGGUAACGCGUCUCCGUCCUCAGGAGGAGACUGCGGAUUCGAGUCCCGUACGGAACG [C31G A36C A42G G52A] | ≤ 0.5 |
| GUUCCGUUGGCGUAAUGGUAACGCGUCUCCGUCCUAAGGAGAAGGCUGCGGGUUCGAGUCCCGUGCGGAACG [C31G A45G A65G] | 0.628 |
| GUUCCGUUGGCGUAAUGGUAACGCGUCUCCGUCCUAAGGAGACGACUGCGGGUUCGAGUCCCGUACGGAUCG [C31G A43C A70U] | 0.637 |
| GUUCCGUUGGCGUAAUGGUAACGCGUCUCCAUCCUAAGGAGAAGACUGCGGGUUCGAGCCCCGUACGGAACG [C31A U59C] | 0.767 |
| GUUCCGUUGGCGUAAUGGUAACGCGUCUCCGUCCUAAGGAGAUGAGUGCGGGUUCGAGUCCCGUACGGAACG [C31G A43U C46G] | 0.586 |
| GUUCCGUUGGCGUAAUGGUAACGCGUCUCCAUCCUAAGGAGAAGACUGCGGGUUCGAGUCCCAUACGGAACG [C31A G63A] | 0.676 |
| GUUCCGUUGGCGUAAUGGUAACGCGUCUCCAUCCUAAGGAGAAGACUGCGGGUUCGAGUCCCCUACGGAACG [C31A G63C] | 0.62 |
| GUUCCGUUGGCGUAAUGGUAACGCGUCUCCGUCCUAAGGAGAGGACUGUGGGUUCGAGUCCCGUACGACACG [C31G A43G C49U G68A A69C] | ≤ 0.5 |
| GUUCCGUUGGCGUAAUGGUAACGCGUCUCCAUCCUAAGGAGAAGACUGCGGGUUCGAGUCCCCUACGUAACG [C31A G63C G68U] | ≤ 0.5 |
| GUUCCGUUGGCGUAAUGGUAACGCGUCUCCAUCCUAAGGAGAAGACUCCGGGUCCGAGUCACGUACGGAGCG [C31A G48C U54C C61A A70G] | ≤ 0.5 |
| GUUCCGUUGGCGUAAUGGUAACGCGUCUCCGUCCUCAGGAGAAGAGUGCGCGUUCGAGUCCCGUACGGAACG [C31G A36C C46G G51C] | 0.597 |
| GUUCCGUUGGCGUAAUGGUAACGCGUCUCCGUCCUACGGAGAAGACUGCAGGUUCGAGUCCCGUCCGGAACG [C31G A37C G50A A65C] | ≤ 0.5 |
| GUUCCGUUGGCGUAAUGGUAACGCGUCUCCGUCCUUAGGAAAAGCCUGCGGGUUCGAGUCCCGUACGGAACG [C31G A36U G41A A45C] | ≤ 0.5 |
| GUUCCGUUGGCGUAAUGGUAACGCGUCUCCGUCCUAAGGGGAAGAAUGCGGGUCGGAGUCCCGUACGGAACG [C31G A40G C46A U54C C55G] | ≤ 0.5 |
| GUUCCGUUGGCGUAAUGGUAACGCGUCUCCACCCUAAGGAGAAGACUGCGGGUUCGAGUCCCGUACGGAACG [C31A U32C] | 0.766 |
| GUUCCGUUGGCGUAAUGGUAACGCGUCUCCGUCCUUAGGAGAAGAUUGCGGGUUCGAGUCCCGUCCGGAACG [C31G A36U C46U A65C] | 0.74 |
| GUUCCGUUGGCGUAAUGGUAACGCGUCUCCGUCCUAAGGCGAAGACUGCGGGUUCGAGUCCCGUACGGAACG [C31G A40C] | 0.718 |

| Variant | yeast fitness |
| --- | --- |
| GUUCCGUUGGCGUAAUGGUAACGCGUCUCCGUCCUAAGGUGAAGACUGCGGGUUCGAGUCCCGUACGGAACG [C31G A40U] | 0.998 |
| GUUCCGUUGGCGUAAUGGUAACGCGUCUCCAUCCUAAGGAGAAGACUGCGGGCUCGAGUCCCGUACGGAACG [C31A U53C] | 0.571 |
| GUUCCGUUGGCGUAAUGGUAACGCGUCUCCGUCCUAAGGAGGAGACGGCGGGUUCGAGUCCCGUACGGAACG [C31G A42G U47G] | 0.573 |
| GUUCCGUUGGCGUAAUGGUAACGCGUCUCCGUCCUAAGGAGUAGACUGCGGGUUCGACUCCCGUACGGAACG [C31G A42U G58C] | 0.538 |
| GUUCCGUUGGCGUAAUGGUAACGCGUCUCCGUCCUAAGGAGUAGACUGCGGGUUCGAGUCCCGUACGGAACG [C31G A42U] | 0.983 |
| GUUCCGUUGGCGUAAUGGUAACGCGUCUCCGUCCUCAGGAGAAGACUGCGGGUUCGAGUCCGGUACGGAACG [C31G A36C C62G] | ≤ 0.5 |
| GUUCCGUUGGCGUAAUGGUAACGCGUCUCCGUCCUAAGGAGAAGACUGCGGGUUCGAGUCCCGUUCGGAACG [C31G A65U] | 0.799 |
| GUUCCGUUGGCGUAAUGGUAACGCGUCUCCAUCCUAAGGAGAAGACCGCGGGUUCGAGUCCCGUACGGUACG [C31A U47C A69U] | ≤ 0.5 |
| GUUCCGUUGGCGUAAUGGUAACGCGUCUCCGUCCUAAGGAGAGGACUGCGAGUUCGAGUCCCGUACGGAACG [C31G A43G G51A] | 0.593 |
| GUUCCGUUGGCGUAAUGGUAACGCGUCUCCAUCCUAAGGAGAAGACUGCGCGUUCGAGUUCCGUACAGAACG [C31A G51C C60U G67A] | ≤ 0.5 |
| GUUCCGUUGGCGUAAUGGUAACGCGUCUCCGUCCUAAGGGGAAGAAUGCGGGUUGGAGUCCCGUACGGAACG [C31G A40G C46A C55G] | 0.578 |
| GUUCCGUUGGCGUAAUGGUAACGCGUCUCCGUCCUAAGGAGAAGACUGCGGGUUCGAGUCCCGUCUGGAACG [C31G A65C C66U] | ≤ 0.5 |
| GUUCCGUUGGCGUAAUGGUAACGCGUCUCCGUCCUAUGGAGAAGACUGCGGGUUGGCGUCCCGUACGGAACG [C31G A37U C55G A57C] | 0.541 |
| GUUCCGUUGGCGUAAUGGUAACGCGUCUCCGUCCUAUGGAGUAGACUGCGGGUUCGAGUCCCGUACGGAACG [C31G A37U A42U] | 0.56 |
| GUUCCGUUGGCGUAAUGGUAACGCGUCUCCGUCCUAAGGAGAUGACUGCGGGUUCGAGUCCCGUACGGAACG [C31G A43U] | 0.984 |
| GUUCCGUUGGCGUAAUGGUAACGCGUCUCCGUCCUAAGGUGAAGUCUGCGGGUUCGAGUCCAGUACGGAACG [C31G A40U A45U C62A] | 0.591 |
| GUUCCGUUGGCGUAAUGGUAACGCGUCUCCGUCCUAGGGAGAAGACUGCGGGUUCGAGUCCUCUACGGAACG [C31G A37G C62U G63C] | 0.54 |
| GUUCCGUUGGCGUAAUGGUAACGCGUCUCCGUCCUAAGGAGAAGACUGCGGGUUCGAGUCCCGUACGGAACG [C31G] | 0.939 |
| GUUCCGUUGGCGUAAUGGUAACGCGUCUCCAUCCUAAGGAGAAGACUGCGGCUUCGAGUCCCGUACGGAACG [C31A G52C] | ≤ 0.5 |

Reference: the RNAGym collection of RNA variant scans (doi:10.1126/science.aae0568)
